Source: PubChem BioAssay
Active and inactive are the calls of the source.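 How the source made its calls: active means GFP response above 150% of the DMSO control; inconclusive means fewer than 70 events counted in any yeast strain; inactive means the rest.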

Experiment: hit retest on RPL19A-GFP reporter strain – cell-based, S. cerevisiae, flow cytometry, cherry picks, mother/daughter gates, confirmation (AID 2270)
Details: 3 h, measured here: mother cell gate, at 10 µM, stronger effect = lower value, 100 = same GFP as DMSO wells
In the case of Cc1c([N+](=O)[O-])cnc(Sc2ccccc2)c1[N+](=O)[O-], the GFP response vs DMSO was 98.9%. Cc1cc(C(=O)Nc2nc(-c3ccccn3)cs2)ccc1[N+](=O)[O-] showed a GFP response vs DMSO of 97.2%. COc1cc(/C=C/C(=O)c2c(O)cc(C)oc2=O)cc(OC)c1O gave a GFP response vs DMSO of 96.8%. For COc1ccc2ccccc2c1/C=N/Nc1cccc(C(=O)O)c1, the GFP response vs DMSO was 100%. With CCn1c(=O)c(C(=O)NC(C)C)c(O)c2ccccc21 the GFP response vs DMSO was 101%. CCOc1cc(N2CCOCC2)c(OCC)cc1NC(=O)C(NC(=O)c1ccco1)C(C)C (configuration not stated) showed a GFP response vs DMSO of 102%. CNC(=O)/C(C#N)=C/c1c(N(Cc2ccccc2)Cc2ccccc2)nc2c(C)cccn2c1=O showed a GFP response vs DMSO of 97.8%. Work on O=C(COc1ccccc1)N1CCN(c2ncnc3c2cnn3-c2ccccc2)CC1 yielded a GFP response vs DMSO of 98.6%. O=S(=O)(c1ccc(Oc2ccccc2)cc1)N1CCOCC1 showed a GFP response vs DMSO of 98.2%. In the case of O=S(=O)(/N=C(/Nc1ccc(F)cc1F)c1ccc(Cl)cc1)c1ccccc1, the GFP response vs DMSO was 103%. In the case of CC(=O)Nc1cccc(Oc2ccc(-c3noc(C)n3)cc2)c1, the GFP response vs DMSO was 96.3%. C/C(=N/NC(=O)c1ccc(C(C)(C)C)cc1)c1ccccn1 gave a GFP response vs DMSO of 101%. Compound O=C(Sc1cccc2cccnc12)c1ccccc1Br has a GFP response vs DMSO of 98.5%. With CCOc1cc(-c2nc3cc(C)ccn3c2NCC2CCCO2)ccc1O (configuration not stated) the GFP response vs DMSO was 101%. In the case of Oc1ccccc1/C=N/c1c(-c2ccco2)nc2ccccn12, the GFP response vs DMSO was 100%. Cc1ccc(C2=NN(S(C)(=O)=O)C(c3ccc4c(c3)OCO4)C2)cc1 (configuration not stated) showed a GFP response vs DMSO of 102%. With COc1ccccc1NC(=O)Cn1nnc(-c2ccccc2NC(=O)c2ccco2)n1 the GFP response vs DMSO was 96.6%. Work on Cc1ccc(C(=O)N/C(=C/c2ccco2)C(=O)N2CCOCC2)cc1 yielded a GFP response vs DMSO of 104%. Work on COc1ccc(-c2cc3cc(C(=O)O)ccn3c2C(=O)c2ccccc2)cc1 yielded a GFP response vs DMSO of 98.4%. In the case of COc1ccccc1C(=O)NNC(=S)NC(=O)c1cccs1, the GFP response vs DMSO was 107%. CC(=O)Oc1c(C)cc(Cl)cc1C(=O)Nc1ccc([N+](=O)[O-])cc1Cl showed a GFP response vs DMSO of 98.2%.

Experiment: yeast TOR pathway reporter LAP4-GFP change – cell-based, cherry picks, flow cytometry, mother/daughter gates, confirmation (AID 2271);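 further: ratio of sample to DMSO plate mean so 100% equals DMSO level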
Details: S. cerevisiae LAP4-GFP strain, 3 h, at 10 µM, stronger effect = higher value, 100 means same as DMSO control
Outline: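 System – GFP-fusion yeast strain · Amount – 0.2 OD600 cells · Buffer or medium – SC growth medium · Dosing – single test-compound dose, 10 µM final · Schedule – 3 h treatment at 30 °C with rotation · Detection – GFP by flow cytometry · Read-out – per-gate (all, mother, daughter) GFP response vs DMSO · Benchmarks – positive rapamycin (400 ng/mL), negative DMSO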
In the case of CCN(C(=O)c1ccccc1Cl)c1ccccc1, the GFP response relative to DMSO was 107% (inactive). With CCN(CC)CCNC(=O)Cn1c(-c2ccccn2)nc2ccccc21 the GFP response relative to DMSO was 96.2% (inactive). For Nc1cc(N)nc(SCC(=O)N2CCc3ccccc32)n1, the GFP response relative to DMSO was 97.9% (inactive). In the case of N#C/C(=C\c1ccc(N2CCOCC2)o1)c1ccccc1, the GFP response relative to DMSO was 102% (inactive). In the case of CS(=O)(=O)N1CCc2cc(C(=O)Nc3ccc(COCC(F)(F)F)cc3)ccc21, the GFP response relative to DMSO was 92.6% (inactive). In the case of CCc1noc(C)c1C(=O)Nc1nc(-c2ccc(Cl)cc2Cl)cs1, the GFP response relative to DMSO was 97.7% (inactive). For O=C(O)c1ccc2c3c(ncnc13)-c1ccccc1C2=O, the GFP response relative to DMSO was 135% (inactive). In the case of Cc1ccc(NC(=O)c2ccccc2)cc1, the GFP response relative to DMSO was 98.7% (inactive). For Cc1ccc(C)c(-c2nnc(NC(=O)c3ccc([N+](=O)[O-])o3)o2)c1, the GFP response relative to DMSO was 115% (inactive). In the case of COc1ccc(N2C(=O)C(Cl)=C(Oc3cccc(OC)c3)C2=O)cc1, the GFP response relative to DMSO was 218% (active). With Cc1cc(C)c(S(=O)(=O)ON2C(=O)c3ccccc3C2=O)cc1C the GFP response relative to DMSO was 255% (active). With O=C(COC(=O)/C=C/c1cccs1)Nc1nc(-c2ccccc2)cs1 the GFP response relative to DMSO was 102% (inactive). With CCOc1ccccc1/C=C/C(=O)c1ccc(Cl)cc1 the GFP response relative to DMSO was 99.2% (inactive). With O=C(NC(=S)NNC(=O)c1cnccn1)c1ccc(F)cc1 the GFP response relative to DMSO was 259% (active). In the case of Cc1ccc(Nc2c(-c3ccccn3)nc3ccc(C)cn23)cc1, the GFP response relative to DMSO was 148% (inactive). In the case of O=c1/c(=C/c2cccc3ccccc23)sc2ncnn12, the GFP response relative to DMSO was 185% (active). With Cc1c(NC(=O)/C(C#N)=C/c2c(N3CCCCC3)nc3ccccn3c2=O)c(=O)n(-c2ccccc2)n1C the GFP response relative to DMSO was 94.1% (inactive). With CS(=O)(=O)N1N=C(c2ccco2)CC1c1ccc(Br)cc1 (configuration not stated) the GFP response relative to DMSO was 103% (inactive). With O=C(Oc1ccnc2cc(Cl)ccc12)N1CCCCCC1 the GFP response relative to DMSO was 114% (inactive). For Cc1c([N+](=O)[O-])cnc(Sc2ccccc2)c1[N+](=O)[O-], the GFP response relative to DMSO was 124% (inactive). With Cc1cc(C(=O)Nc2nc(-c3ccccn3)cs2)ccc1[N+](=O)[O-] the GFP response relative to DMSO was 158% (active). For COc1cc(/C=C/C(=O)c2c(O)cc(C)oc2=O)cc(OC)c1O, the GFP response relative to DMSO was 106% (inactive). In the case of COc1ccc2ccccc2c1/C=N/Nc1cccc(C(=O)O)c1, the GFP response relative to DMSO was 98.2% (inactive). With CCn1c(=O)c(C(=O)NC(C)C)c(O)c2ccccc21 the GFP response relative to DMSO was 101% (inactive). For CCOc1cc(N2CCOCC2)c(OCC)cc1NC(=O)C(NC(=O)c1ccco1)C(C)C (configuration not stated), the GFP response relative to DMSO was 91.4% (inactive). In the case of CNC(=O)/C(C#N)=C/c1c(N(Cc2ccccc2)Cc2ccccc2)nc2c(C)cccn2c1=O, the GFP response relative to DMSO was 94.4% (inactive).
